Broadly, the MIC is the smallest concentration in the dilution series that meets the test's criterion for growth inhibition.

This note sets out measurements from ChEMBL document CHEMBL1157592, “Design, synthesis and antimicrobial properties of non-hemolytic cationic alpha-cyclopeptoids” (Bioorg Med Chem, 2010).

In brackets after ≈: the same amount, converted by molar mass. Activity calls are given as the source filed them. Square brackets hold non-standard residues; d marks the D form. Peptide text beside a SMILES is read from it. Nphe = O=C(O)CNCc1ccccc1; Nlys = NCCCCNCC(=O)O

Series [1] relates to Candida albicans. As to the kind of experiment: Antimicrobial activity against Candida albicans ATCC 90029 after 48 hrs by broth microdilution method. It counts as functional. As to conditions: ATCC 90029, 48 h. Put shortly:
(§1)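 Fungi grown on Sabouraud agar at 30 °C for 48 h, suspended in PBS, turbidity read at 600 nm and adjusted in RPMI-1640. Twofold serial dilutions made in RPMI-1640, inoculum ~5 × 10⁴ cells/mL, incubated 30 °C for 48 h. MIC is the lowest concentration giving complete inhibition of visible growth, following NCCLS broth microdilution guidelines.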
A general note: Broth dilution looks for growth in wells or tubes with falling amounts of substance.

The subject of series [2] is Candida albicans. Put plainly: Antimicrobial activity against Candida albicans L21 after 48 hrs by broth microdilution method. It counts as functional. As to conditions: L21, 48 h. The procedure, abridged:
as §1

Series [3] relates to Cryptococcus neoformans. Put plainly: Antimicrobial activity against Cryptococcus neoformans ATCC 90112 after 48 hrs by broth microdilution method. It counts as functional. To be noted: ATCC 90112, 48 h. The procedure, abridged:
as §1

The test system of series [4] is Cryptococcus neoformans. Put plainly: Antimicrobial activity against Cryptococcus neoformans L1 after 48 hrs by broth microdilution method. As to conditions: L1, 48 h. It counts as functional. Put shortly:
as §1

Series [5] deals with Escherichia coli. As to the kind of experiment: Antimicrobial activity against Escherichia coli ATCC 25922 after 18 hrs by broth microdilution method. It counts as functional. To be noted: ATCC 25922, 18 h. The procedure, abridged: (§2)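 Strains grown at 37 °C in Mueller–Hinton broth and tested in logarithmic phase. Twofold serial dilutions made in MH broth, inoculum ~2.5 × 10⁵ cells/mL, incubated overnight (18 h) at 37 °C. MIC is the lowest concentration giving complete inhibition of visible growth, following NCCLS broth microdilution guidelines.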

A further series concerns Salmonella typhimurium. Put plainly: Antimicrobial activity against Salmonella Typhimurium ATCC 14028 after 18 hrs by broth microdilution method. It counts as functional, Salmonella enterica subsp. enterica serovar Typhimurium. As to conditions: Salmonella enterica, ATCC 14028, 18 h. The procedure, abridged: as §2
Series [6] has as its system Staphylococcus aureus. As to the kind of experiment: Antimicrobial activity against Staphylococcus aureus ATCC 25923 after 18 hrs by broth microdilution method. It counts as functional. As to conditions: ATCC 25923, 18 h. Put shortly: as §2
In a further series the test system is Debaryomyces hansenii. As to the kind of experiment: Antimicrobial activity against Candida famata SA550 after 48 hrs by broth microdilution method. It counts as functional. As to conditions: SA550, 48 h. The procedure, abridged:
as §1

Series [7] in a line: Toxicity in human RBCs assessed as induction of hemolysis at 20 uM relative to untreated control. It counts as cell-based, Erythrocyte. As to conditions: red blood cells (RBCs).
A short description of series [8]: Toxicity in human RBCs assessed as induction of hemolysis at 100 uM relative to untreated control. As to conditions: erythrocyte. It counts as cell-based. Put shortly:
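Erythrocytes taken from fresh human blood anticoagulated with citrate-dextrose. A 0.5% (v/v) suspension in 10 mM phosphate buffer pH 7.4 with 139 mM NaCl was incubated with 100 µM cyclopeptoid for 60 min at 37 °C. Reaction stopped with cold buffer, centrifuged at 10,000g for 1 min, and the supernatant collected.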

In series [9] the test system is Candida albicans. As to the kind of experiment: Membrane permeabilizing effect in Candida albicans ATCC 90029 assessed as propidium iodide uptake at 100 uM after 120 mins by flow cytometry. It counts as functional, organism-based. Put shortly:
(§3)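 Candida subcultured on Sabouraud agar, diluted in RPMI-1640 to 1 × 10⁵ cells/mL and incubated with peptoid at 30 °C for various times. Propidium iodide (final 10 µg/mL) added, 4 min at 30 °C, then flow cytometry with ≥10,000 events. Read-out is % PI-positive cells, background (no peptoid) subtracted; triplicates, mean ± SD.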

Series [10] deals with Candida albicans. Put plainly: Membrane permeabilizing effect in Candida albicans ATCC 90029 assessed as propidium iodide uptake at 100 uM after 120 to 240 mins by flow cytometry. It counts as functional. Put shortly: as §3
Background: In flow cytometry, cells or beads pass a laser one at a time.

The test system of series [11] is Candida albicans. Put plainly: Membrane permeabilizing effect in Candida albicans ATCC 90029 assessed as propidium iodide uptake at 250 uM after 30 to 240 mins by flow cytometry. It counts as functional, organism-based. Put shortly:
as §3

In series [12] the test system is Escherichia coli. As to the kind of experiment: Membrane permeabilizing effect in Escherichia coli ATCC 25922 assessed as propidium iodide uptake at 250 uM after 180 mins by flow cytometry. It counts as functional, organism-based. The procedure, abridged: (§4)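 Log-phase bacteria at 1 × 10⁶ cells/mL in MH broth incubated with peptoid at 37 °C for various times. Propidium iodide (final 10 µg/mL) added, 4 min at 37 °C, then flow cytometry with ≥10,000 events. Read-out is % PI-positive cells, background (no peptoid) subtracted; triplicates, mean ± SD.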

Series [13] deals with Staphylococcus aureus. As to the kind of experiment: Membrane permeabilizing effect in Staphylococcus aureus ATCC 25923 assessed as propidium iodide uptake at 250 uM after 60 mins by flow cytometry. It counts as functional. Put shortly:
as §4

On to `NCCCCN(CC(=O)N(CC(=O)N(CC(=O)N(CCCCN)CC(=O)N(CC(=O)O)Cc1ccccc1)Cc1ccccc1)Cc1ccccc1)C(=O)CNCc1ccccc1` (H-[Nphe][Nlys][Nphe][Nphe][Nlys][Nphe]-OH), for which the minimal inhibitory concentration (MIC) in the series with Candida albicans [1] is greater than 1000 µM; in the series on Candida albicans [2], greater than 1000 µM; in the series with Cryptococcus neoformans [3], greater than 1000 µM; with Cryptococcus neoformans [4], 788 µM (≈ 680 µg/mL); with Escherichia coli [5], greater than 1000 µM; against Salmonella typhimurium, greater than 1000 µM. Moreover, the MIC against Staphylococcus aureus [6] is greater than 1000 µM.
Regarding `O=C1CN(Cc2ccccc2)C(=O)CN(Cc2ccccc2)C(=O)CN(Cc2ccccc2)C(=O)CN(Cc2ccccc2)C(=O)CN(Cc2ccccc2)C(=O)CN1Cc1ccccc1`, the MIC against Candida albicans [1], against Candida albicans [2], in the series on Cryptococcus neoformans [3], in the series with Cryptococcus neoformans [4], against Escherichia coli [5] and against Salmonella typhimurium was greater than 1000 µM in each case. This compound registered an MIC in the series with Staphylococcus aureus [6] greater than 1000 µM.
With `NCCCCN(CC(=O)O)C(=O)CN(CCCCN)C(=O)CN(Cc1ccccc1)C(=O)CN(CCCCN)C(=O)CN(CCCCN)C(=O)CNCc1ccccc1`, the MIC in the series with Candida albicans [1], with Candida albicans [2], in the series with Cryptococcus neoformans [3], in the series with Cryptococcus neoformans [4], against Escherichia coli [5] and in the series on Salmonella typhimurium was greater than 1000 µM throughout. Besides, the MIC in the series on Staphylococcus aureus [6] and in the series on Debaryomyces hansenii was greater than 1000 µM throughout.
In the case of `CC[C@H](C)[C@H](NC(=O)CN)C(=O)NCC(=O)N[C@@H](C)C(=O)N[C@H](C(=O)N[C@@H](CC(C)C)C(=O)N[C@@H](CCCCN)C(=O)N[C@H](C(=O)N[C@@H](CC(C)C)C(=O)N[C@H](C(=O)N[C@H](C(=O)NCC(=O)N[C@@H](CC(C)C)C(=O)N1CCC[C@H]1C(=O)N[C@@H](C)C(=O)N[C@@H](CC(C)C)C(=O)N[C@H](C(=O)N[C@@H](CO)C(=O)N[C@@H](Cc1c[nH]c2ccccc12)C(=O)N[C@H](C(=O)N[C@@H](CCCCN)C(=O)N[C@@H](CCCNC(=N)N)C(=O)N[C@@H](CCCCN)C(=O)N[C@@H](CCCNC(=N)N)C(=O)N[C@@H](CCC(N)=O)C(=O)N[C@@H](CCC(N)=O)C(N)=O)[C@@H](C)CC)[C@@H](C)CC)[C@@H](C)O)[C@@H](C)O)C(C)C)C(C)C` [MELITTIN], the hemolysis at 20 µM in series [7] is greater than 90%.
For the compound `NCCCCN1CC(=O)N(CCOCc2ccccc2)CC(=O)N(CCOCc2ccccc2)CC(=O)N(CCCCN)CC(=O)N(CCOCc2ccccc2)CC(=O)N(CCOCc2ccccc2)CC1=O`, the MIC is 196 µM (≈ 200 µg/mL) against Candida albicans [1]; 196 µM (≈ 200 µg/mL) against Candida albicans [2]; 196 µM (≈ 200 µg/mL) in the series with Cryptococcus neoformans [3]; 98 µM (≈ 100 µg/mL) in the series on Cryptococcus neoformans [4]; 392 µM (≈ 400 µg/mL) in the series with Escherichia coli [5]; greater than 792 µM in the series on Salmonella typhimurium. In the series with Staphylococcus aureus [6], the MIC was 392 µM (≈ 400 µg/mL).
`NCCCCNCC(=O)N(CCCCN)CC(=O)N(CCCCN)CC(=O)N(CCCCN)CC(=O)N(CCCCN)CC(=O)N(CCCCN)CC(=O)O`: the MIC against Candida albicans [1] is greater than 1000 µM; in the series with Candida albicans [2] it was 500 µM (≈ 394 µg/mL); in the series on Cryptococcus neoformans [3] it was greater than 1000 µM; with Cryptococcus neoformans [4] it was greater than 1000 µM; in the series on Escherichia coli [5] it was greater than 1000 µM; in the series with Salmonella typhimurium, greater than 1000 µM. The MIC against Staphylococcus aureus [6] and against Debaryomyces hansenii was greater than 1000 µM throughout.
Turning to `NCCCCN1CC(=O)N(CCCCN)CC(=O)N(CCCCN)CC(=O)N(CCCCN)CC(=O)N(CCCCN)CC(=O)N(CCCCN)CC1=O.O=C(O)C(F)(F)F.O=C(O)C(F)(F)F.O=C(O)C(F)(F)F.O=C(O)C(F)(F)F.O=C(O)C(F)(F)F.O=C(O)C(F)(F)F`, the MIC against Candida albicans [1] was 10 µM; in the series with Candida albicans [2], 5 µM; in the series on Cryptococcus neoformans [3], greater than 1000 µM; in the series on Cryptococcus neoformans [4], greater than 1000 µM; in the series on Escherichia coli [5], greater than 1000 µM; against Salmonella typhimurium, greater than 1000 µM. Further, the results for the MIC in the series with Staphylococcus aureus [6] and in the series on Debaryomyces hansenii were greater than 1000 µM and 5 µM, respectively. Besides, the Activity result in series [8] was “Non-toxic”.
For the compound `O=C1CN(CCOCc2ccccc2)C(=O)CN(CCOCc2ccccc2)C(=O)CN(CCOCc2ccccc2)C(=O)CN(CCOCc2ccccc2)C(=O)CN(CCOCc2ccccc2)C(=O)CN1CCOCc1ccccc1`, the MIC in the series on Candida albicans [1], against Candida albicans [2], with Cryptococcus neoformans [3], with Cryptococcus neoformans [4], with Escherichia coli [5] and against Salmonella typhimurium was greater than 1000 µM throughout. This compound also displayed an MIC in the series with Staphylococcus aureus [6] greater than 1000 µM.
With `NCCCCN1CC(=O)N(Cc2ccccc2)CC(=O)N(Cc2ccccc2)CC(=O)N(CCCCN)CC(=O)N(Cc2ccccc2)CC(=O)N(Cc2ccccc2)CC1=O` (cyclo([Nlys][Nphe][Nphe][Nlys][Nphe][Nphe])), the MIC was found to be 465 µM (≈ 393 µg/mL) in the series on Candida albicans [1]; 232 µM (≈ 196 µg/mL) against Candida albicans [2]; 232 µM (≈ 196 µg/mL) against Cryptococcus neoformans [3]; 116 µM (≈ 98 µg/mL) with Cryptococcus neoformans [4]; 465 µM (≈ 393 µg/mL) against Escherichia coli [5]; 465 µM (≈ 393 µg/mL) against Salmonella typhimurium. The lowest concentration to inhibit growth against Staphylococcus aureus [6] (MIC) was 465 µM (≈ 393 µg/mL).
Turning to `NCCCCN(CC(=O)N(CCOCc1ccccc1)CC(=O)N(CCOCc1ccccc1)CC(=O)N(CCCCN)CC(=O)N(CCOCc1ccccc1)CC(=O)O)C(=O)CNCCOCc1ccccc1`, the MIC with Candida albicans [1] was 360 µM (≈ 374 µg/mL); with Candida albicans [2], 360 µM (≈ 374 µg/mL); with Cryptococcus neoformans [3], 180 µM (≈ 187 µg/mL); against Cryptococcus neoformans [4], 90 µM (≈ 93.5 µg/mL); in the series with Escherichia coli [5], 360 µM (≈ 374 µg/mL); in the series with Salmonella typhimurium it was 720 µM (≈ 748 µg/mL). In the series on Staphylococcus aureus [6], this compound registered an MIC greater than 720 µM.
On to `NCCCCN1CC(=O)N(Cc2ccccc2)CC(=O)N(CCCCN)CC(=O)N(CCCCN)CC(=O)N(Cc2ccccc2)CC(=O)N(CCCCN)CC1=O.O=C(O)C(F)(F)F.O=C(O)C(F)(F)F.O=C(O)C(F)(F)F.O=C(O)C(F)(F)F` (cyclo([Nlys][Nlys][Nphe][Nlys][Nlys][Nphe])), for which the MIC in the series with Candida albicans [1] was 12 µM; in the series with Candida albicans [2], 12 µM; in the series on Cryptococcus neoformans [3] it was 47 µM; against Cryptococcus neoformans [4], 99 µM; with Escherichia coli [5], 786 µM; in the series on Salmonella typhimurium, greater than 1000 µM. For the same compound, the values for the MIC in the series on Staphylococcus aureus [6] and in the series on Debaryomyces hansenii were greater than 1000 µM and 12 µM, respectively. Besides, the values for the Activity result (in series [8]; with Candida albicans [10]) were “Non-toxic” and 50%, respectively. Moreover, the outcome in the series with Candida albicans [9] was Active.
As to `NCCCCN1CC(=O)N(CCOCc2ccccc2)CC(=O)N(CCCCN)CC(=O)N(CCOCc2ccccc2)CC(=O)N(CCCCN)CC(=O)N(CCOCc2ccccc2)CC1=O.O=C(O)C(F)(F)F.O=C(O)C(F)(F)F.O=C(O)C(F)(F)F`, the MIC is 184 µM in the series on Candida albicans [1]; 184 µM against Candida albicans [2]; 184 µM against Cryptococcus neoformans [3]; 92 µM in the series on Cryptococcus neoformans [4]; 383 µM in the series with Escherichia coli [5]; greater than 766 µM in the series on Salmonella typhimurium. In the series with Staphylococcus aureus [6], this compound had a minimal inhibitory concentration (MIC) of 383 µM. For the same compound, the result in the series with Candida albicans [11] and in the series with Escherichia coli [12] was inactive. Further, the Activity with Staphylococcus aureus [13] was greater than 40%.
